Assay results as given in ChEMBL document CHEMBL1127536, “2-Azetidinones as inhibitors of cholesterol absorption” (J Med Chem, 1994).

What was measured:
[1] = molecular target: T1, Sterol O-acyltransferase 1 (Rattus norvegicus) (UniProt O70536); assay: Inhibition of Acyl coenzyme A:cholesterol acyltransferase in microsomal ACAT assay at 10 uM
T1 sequence (whole entry): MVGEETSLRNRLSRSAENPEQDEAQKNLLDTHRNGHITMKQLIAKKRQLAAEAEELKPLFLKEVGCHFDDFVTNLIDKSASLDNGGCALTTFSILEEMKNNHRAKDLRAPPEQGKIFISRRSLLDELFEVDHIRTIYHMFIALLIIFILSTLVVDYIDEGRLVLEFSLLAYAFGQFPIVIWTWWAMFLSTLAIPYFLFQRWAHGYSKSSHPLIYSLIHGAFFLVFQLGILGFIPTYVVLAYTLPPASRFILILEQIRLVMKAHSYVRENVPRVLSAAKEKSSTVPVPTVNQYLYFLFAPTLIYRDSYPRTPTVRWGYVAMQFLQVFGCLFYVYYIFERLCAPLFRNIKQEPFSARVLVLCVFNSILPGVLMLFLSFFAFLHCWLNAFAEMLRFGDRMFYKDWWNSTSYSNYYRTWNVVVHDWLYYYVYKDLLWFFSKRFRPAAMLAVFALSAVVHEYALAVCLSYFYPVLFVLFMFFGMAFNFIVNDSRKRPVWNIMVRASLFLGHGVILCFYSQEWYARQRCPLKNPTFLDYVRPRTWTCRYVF
Method in brief: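 Rat hepatic microsomes (12.5 μg protein) with 90 µM fatty-acid-free BSA in 0.1 M potassium phosphate, 2 mM DTT, pH 7.4. Compound added from DMSO stocks and preincubated 15 min at 37 °C. Reaction started with [³H]-oleoyl-CoA (10 μM final) and run 15 min at 37 °C. Aliquot spotted on silica TLC, developed, and radioactivity in the cholesteryl oleate band counted by scintillation.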

[2] = tested on: Cricetinae gen. sp.; assay: Percent reduction in plasma cholesterol was evaluated by hamster cholesterol absorption assay at the particular dose of 50(mg/kg/day); type: functional, Cricetulus griseus
Method in brief: (§1)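 Hamsters fed cholesterol for 1 week while dosed daily (mg/kg/day). Read-out was inhibition of the rise in plasma cholesterol, measured by a cholesterol oxidase kit method.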

[3] = tested on: Cricetinae gen. sp.; assay: Percent reduction of hepatic cholesteryl esters was evaluated by hamster cholesterol absorption assay at the particular dose of 50 (mg/kg/day); type: functional, Cricetulus griseus
Method in brief: (§2)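 Hamsters fed cholesterol for 1 week while dosed daily (mg/kg/day). Liver was Folch-extracted and neutral lipids were analysed by HPLC, giving the reduction in hepatic cholesteryl ester rise as the absorption marker. ED50 was taken from dose-response curves.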

[4] = tested on: Cricetinae gen. sp.; assay: Effective dose evaluated in hamster cholesterol absorption assay; type: functional; method in brief: as §2
[5] = tested on: Cricetinae gen. sp.; assay: Percent reduction in plasma cholesterol was evaluated by hamster cholesterol absorption assay at the particular dose of 10 (mg/kg/day); type: functional, Cricetulus griseus; method in brief: as §1
[6] = tested on: Cricetinae gen. sp.; assay: Percent reduction of hepatic cholesteryl esters was evaluated by hamster cholesterol absorption assay at the particular dose of 10 (mg/kg/day); type: functional, Cricetulus griseus; method in brief: as §2
[7] = tested on: Cricetinae gen. sp.; assay: Percent reduction in plasma cholesterol was evaluated by hamster cholesterol absorption assay at the particular dose of 100 (mg/kg/day); type: functional, Cricetulus griseus; method in brief: as §1
[8] = tested on: Cricetinae gen. sp.; assay: Percent reduction of hepatic cholesteryl esters was evaluated by hamster cholesterol absorption assay at the particular dose of 100 (mg/kg/day); type: functional, Cricetulus griseus; method in brief: as §2
[9] = tested on: Cricetinae gen. sp.; assay: Percent reduction in plasma cholesterol was evaluated by hamster cholesterol absorption assay at the particular dose of 50 (mg/kg/day); type: functional, Cricetulus griseus; method in brief: as §1
[10] = molecular target: T2, Sterol O-acyltransferase 1 (Rattus norvegicus, UniProt O70536); assay: Concentration required for 50% inhibition of Acyl coenzyme A:cholesterol acyltransferase activity using microsomal ACAT assay
T2 sequence (O70536 whole entry): T1 sequence (whole entry)

[11] = Cricetinae gen. sp., read-out: ED50

| SMILES | inhibition ([1]; 10 uM) [%] | Reduction [3] [%] | Reduction [5] [%] | Reduction [6] [%] | Reduction [9] [%] | other results |
| --- | --- | --- | --- | --- | --- | --- |
| COc1ccc([C@@H]2[C@@H](CCCc3ccccc3)C(=O)N2c2ccc(OC)cc2)cc1 (racemic) [SCH-48461] | – | – | 21 | 60 | – | ED50 [4]: 7.1 mg/kg/day |
| COc1ccc(N2C(=O)[C@@](C(=O)Cc3ccccc3)(c3ccccc3)[C@H]2c2ccccc2)cc1 | – | – | – | – | – | inhibition ([1]; 25 uM, in the assay text read “at 25 uM” for “at 10 uM”): 83%; Reduction [7]: 10%; Reduction [8]: 26% |
| CC[C@]1(CCCc2ccccc2)CN(c2ccc(OC)cc2)C1=O | – | 0 | – | – | 10 | – |
| COc1ccc([C@@H]2[C@H](CCCc3ccccc3)C(=O)N2c2ccc(OC)cc2)cc1 | – | – | 17 | 55 | – | ED50 [4, 11]: 11.5 mg/kg/day |
| COc1ccc(N2C(=O)[C@@](CCCc3ccccc3)(c3ccccc3)[C@H]2c2ccccc2)cc1 | 84 | 16 | – | – | 11 | IC50 [10]: 6 µM |
| COc1ccc([C@@H]2[C@@H](CCCc3ccccc3)C(=O)N2c2ccc(OC)cc2)cc1 [SCH-48461] | – | 0 | 43 | 93 | 10 | ED50 [4]: 2.2 mg/kg/day |

Now from value to compound, other results behind:

| inhibition ([1]; 10 uM) [%] | SMILES | Reduction [3] [%] | Reduction [5] [%] | Reduction [6] [%] | Reduction [9] [%] | other results |
| --- | --- | --- | --- | --- | --- | --- |
| 28 | COc1ccc(N2C(=O)[C@@H](CCCc3ccccc3)[C@H]2c2ccccc2)cc1 | 0 | – | – | – | Reduction [2]: 0% |
| 82 | CC[C@@]1(CCCc2ccccc2)C(=O)N(c2c(OC)cc(OC)cc2OC)[C@@H]1c1ccccc1 | 31 | – | – | 0 | – |
| 33 | CC[C@]1(CCCc2ccccc2)C(=O)N(c2ccc(OC)cc2)[C@@H]1c1ccccc1 | 29 | – | – | 12 | – |
| 42 | CC[C@]1(CCCc2ccccc2)C(=O)N(c2c(OC)cc(OC)cc2OC)[C@@H]1c1ccccc1 | 0 | – | – | 0 | – |
| 38 | CC[C@]1(CCCc2ccccc2)CN(c2c(OC)cc(OC)cc2OC)C1=O | -29 | – | – | – | Reduction [2]: 7% |
| 72 | CCCCCCCCCCC(C)(C)C(=O)Nc1c(OC)cc(OC)cc1OC [CL-976] | – | 0 | 33 | – | ED50 [4, 11]: 16 mg/kg/day |
| 61 | COc1cc(OC)c(N2C(=O)[C@@H](CCCc3ccccc3)[C@H]2c2ccccc2)c(OC)c1 | -20 | – | – | 0 | – |
